Data from ChEMBL document CHEMBL4325889, “Natural products hybrids: 3,5,4'-Trimethoxystilbene-5,6,7-trimethoxyflavone chimeric analogs as potential cytotoxic agents against diverse human cancer cells” (Eur J Med Chem, 2019).

Assays:
Assay type in all cases: functional
[1] = tested on: HCC 2998; experiment: Growth inhibition of human HCC2998 cells at 10 uM after 48 hrs by SRB assay relative to control; conditions: HCC 2998, 48 h, read-out: GI
Summary of the method: (§1)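 Screened at the National Cancer Institute by the standard NCI protocol using the sulforhodamine B assay, which measures cellular protein. Single dose of 10 µM. Result is percent growth inhibition; values above 100% mean cell number fell below the initial population. Values are the average of duplicates.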

[2] = tested on: HL-60(TB); experiment: Growth inhibition of human HL-60(TB) cells at 10 uM after 48 hrs by SRB assay relative to control; conditions: HL-60, 48 h, read-out: GI
Summary of the method: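 Run at NCI under its standard single-dose protocol against a leukemia cell panel. Cells were exposed to 10 µM; growth was read by sulforhodamine B staining of cellular protein and expressed as % growth inhibition versus untreated control. Values above 100% mean the cell population fell below the starting count (cytocidal). Each value is the average of duplicates.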

[3] = tested on: CCRF-CEM; experiment: Growth inhibition of human CCRF-CEM cells at 10 uM after 48 hrs by SRB assay relative to control; conditions: read-out: GI; summary of the method: as §1
[4] = tested on: OVCAR-5; experiment: Growth inhibition of human OVCAR5 cells at 10 uM after 48 hrs by SRB assay relative to control; conditions: OVCAR-5, 48 h, read-out: GI; summary of the method: as §1
[5] = tested on: IGROV-1; experiment: Growth inhibition of human IGROV1 cells at 10 uM after 48 hrs by SRB assay relative to control; conditions: IGROV-1, 48 h, read-out: GI; summary of the method: as §1
[6] = tested on: UACC-257; experiment: Growth inhibition of human UACC257 cells at 10 uM after 48 hrs by SRB assay relative to control; conditions: UACC-257, 48 h, read-out: GI
Summary of the method: (§2)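 NCI screen against its human cancer cell line panel by the standard NCI protocol, SRB protein stain. Single dose of 10 μM. Percent growth inhibition versus control; values above 100% mean the cell population fell below the starting number. Each value is the mean of duplicates.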

[7] = tested on: NCI-H522; experiment: Growth inhibition of human NCI-H522 cells at 10 uM after 48 hrs by SRB assay relative to control; conditions: NCI-H522, 48 h, read-out: GI; summary of the method: as §1
[8] = tested on: SF-539; experiment: Growth inhibition of human SF539 cells at 10 uM after 48 hrs by SRB assay relative to control; conditions: SF-539, 48 h, read-out: GI; summary of the method: as §1
[9] = tested on: SW-620; experiment: Growth inhibition of human SW620 cells at 10 uM after 48 hrs by SRB assay relative to control; conditions: SW-620, 48 h, read-out: GI; summary of the method: as §2
[10] = tested on: PC-3; experiment: Growth inhibition of human PC3 cells at 10 uM after 48 hrs by SRB assay relative to control; conditions: PC-3, 48 h, read-out: GI; summary of the method: as §1
[11] = tested on: OVCAR-4; experiment: Growth inhibition of human OVCAR4 cells at 10 uM after 48 hrs by SRB assay relative to control; conditions: OVCAR-4, 48 h, read-out: GI; summary of the method: as §1
[12] = tested on: NCI/ADR-RES; experiment: Growth inhibition of human NCI/ADR-RES cells at 10 uM after 48 hrs by SRB assay relative to control; conditions: read-out: GI; summary of the method: as §1
[13] = tested on: SK-MEL-28; experiment: Growth inhibition of human SK-MEL-28 cells at 10 uM after 48 hrs by SRB assay relative to control; conditions: SK-MEL-28, 48 h, read-out: GI; summary of the method: as §1
[14] = tested on: OVCAR-3; experiment: Growth inhibition of human OVCAR3 cells at 10 uM after 48 hrs by SRB assay relative to control; conditions: OVCAR-3, 48 h, read-out: GI; summary of the method: as §1
[15] = tested on: RPMI-8226; experiment: Growth inhibition of human RPMI8226 cells at 10 uM after 48 hrs by SRB assay relative to control; conditions: RPMI-8226, 48 h, read-out: GI; summary of the method: as §1
[16] = tested on: SK-MEL-5; experiment: Growth inhibition of human SK-MEL-5 cells at 10 uM after 48 hrs by SRB assay relative to control; conditions: SK-MEL-5, 48 h, read-out: GI; summary of the method: as §1
[17] = tested on: MCF7; experiment: Growth inhibition of human MCF7 cells at 10 uM after 48 hrs by SRB assay relative to control; conditions: MCF7, 48 h, read-out: GI; summary of the method: as §1
[18] = tested on: CAKI-1; experiment: Growth inhibition of human Caki1 cells at 10 uM after 48 hrs by SRB assay relative to control; conditions: CAKI-1, 48 h, read-out: GI; summary of the method: as §1
[19] = tested on: HOP-92; experiment: Growth inhibition of human HOP92 cells at 10 uM after 48 hrs by SRB assay relative to control; conditions: HOP-92, 48 h, read-out: GI; summary of the method: as §1
[20] = tested on: BT-549; experiment: Growth inhibition of human BT549 cells at 10 uM after 48 hrs by SRB assay relative to control; conditions: BT-549, 48 h, read-out: GI; summary of the method: as §1
[21] = tested on: LOX IMVI; experiment: Growth inhibition of human LOXIMVI cells at 10 uM after 48 hrs by SRB assay relative to control; conditions: read-out: GI; summary of the method: as §1
[22] = tested on: RXF 393; experiment: Growth inhibition of human RXF393 cells at 10 uM after 48 hrs by SRB assay relative to control; conditions: RXF 393, 48 h, read-out: GI; summary of the method: as §1
[23] = tested on: SK-MEL-2; experiment: Growth inhibition of human SK-MEL-2 cells at 10 uM after 48 hrs by SRB assay relative to control; conditions: SK-MEL-2, 48 h, read-out: GI; summary of the method: as §1
[24] = tested on: K562; experiment: Growth inhibition of human K562 cells at 10 uM after 48 hrs by SRB assay relative to control; conditions: K562, 48 h, read-out: GI; summary of the method: as §1
[25] = tested on: SF-295; experiment: Growth inhibition of human SF295 cells at 10 uM after 48 hrs by SRB assay relative to control; conditions: SF-295, 48 h, read-out: GI; summary of the method: as §1
[26] = tested on: NCI-H23; experiment: Growth inhibition of human NCI-H23 cells at 10 uM after 48 hrs by SRB assay relative to control; conditions: NCI-H23, 48 h, read-out: GI; summary of the method: as §1
[27] = tested on: U-251; experiment: Growth inhibition of human U251 cells at 10 uM after 48 hrs by SRB assay relative to control; conditions: U-251, 48 h, read-out: GI; summary of the method: as §2
[28] = tested on: MDA-MB-468; experiment: Growth inhibition of human MDA-MB-468 cells at 10 uM after 48 hrs by SRB assay relative to control; conditions: MDA-MB-468, 48 h, read-out: GI; summary of the method: as §1
[29] = tested on: SR; experiment: Growth inhibition of human SR cells at 10 uM after 48 hrs by SRB assay relative to control; conditions: read-out: GI; summary of the method: as §2
[30] = tested on: SNB-75; experiment: Growth inhibition of human SNB75 cells at 10 uM after 48 hrs by SRB assay relative to control; conditions: SNB-75, 48 h, read-out: GI; summary of the method: as §2
[31] = tested on: MOLT-4; experiment: Growth inhibition of human MOLT4 cells at 10 uM after 48 hrs by SRB assay relative to control; conditions: MOLT-4, 48 h, read-out: GI; summary of the method: as §1
[32] = tested on: Hs-578T; experiment: Growth inhibition of human Hs 578T cells at 10 uM after 48 hrs by SRB assay relative to control; conditions: read-out: GI; summary of the method: as §1
[33] = tested on: DU-145; experiment: Growth inhibition of human DU145 cells at 10 uM after 48 hrs by SRB assay relative to control; conditions: DU-145, 48 h, read-out: GI; summary of the method: as §1

| SMILES | inhibition of growth at 10 µM [1] | inhibition of growth at 10 µM [2] | inhibition of growth at 10 µM [3] | inhibition of growth at 10 µM [4] | inhibition of growth at 10 µM [5] | inhibition of growth at 10 µM [6] | inhibition of growth at 10 µM [7] | inhibition of growth at 10 µM [8] | inhibition of growth at 10 µM [9] | inhibition of growth at 10 µM [10] | inhibition of growth at 10 µM [11] | inhibition of growth at 10 µM [12] | inhibition of growth at 10 µM [13] | inhibition of growth at 10 µM [14] | inhibition of growth at 10 µM [15] | inhibition of growth at 10 µM [16] | inhibition of growth at 10 µM [17] | inhibition of growth at 10 µM [18] | inhibition of growth at 10 µM [19] | inhibition of growth at 10 µM [20] | also measured |
| --- | --- | --- | --- | --- | --- | --- | --- | --- | --- | --- | --- | --- | --- | --- | --- | --- | --- | --- | --- | --- | --- |
| COc1ccc(C(=O)Nc2cccc(-c3cc(=O)c4c(OC)c(OC)c(OC)cc4o3)c2)cc1 | 29.7% | 55.2% | 72.5% | 4.43% | 46.1% | -4.69% | 55.5% | 33.7% | 12% | 68.1% | 38% | 39.8% | 31% | 33.2% | 81.2% | 49.8% | 33.5% | 42.6% | 93.3% | 48.6% | inhibition of growth at 10 µM [21]: 58.1%; inhibition of growth at 10 µM [22]: 46.4%; inhibition of growth at 10 µM [23]: 38.7%; inhibition of growth at 10 µM [24]: 79.4%; inhibition of growth at 10 µM [25]: 40.4%; inhibition of growth at 10 µM [26]: 42.5%; inhibition of growth at 10 µM [27]: 27.7%; inhibition of growth at 10 µM [28]: 24.8%; inhibition of growth at 10 µM [29]: 71.4%; inhibition of growth at 10 µM [30]: 32.4%; inhibition of growth at 10 µM [31]: 76.7%; inhibition of growth at 10 µM [32]: 57.1%; inhibition of growth at 10 µM [33]: 43.5% |
| COc1cccc(NC(=O)c2cccc(-c3cc(=O)c4c(OC)c(OC)c(OC)cc4o3)c2)c1 | 12.2% | 31.3% | 59.5% | 9.93% | 46.7% | 7.62% | 53.4% | 22.5% | 10.4% | 42.9% | 37.4% | 35.2% | 26.6% | 33.4% | 83% | 36.1% | 12.3% | 25.3% | 58.1% | 45.8% | inhibition of growth at 10 µM [21]: 50.1%; inhibition of growth at 10 µM [22]: 52.1%; inhibition of growth at 10 µM [23]: 24.3%; inhibition of growth at 10 µM [24]: 59.7%; inhibition of growth at 10 µM [25]: 29.2%; inhibition of growth at 10 µM [26]: 36.9%; inhibition of growth at 10 µM [27]: 37.9%; inhibition of growth at 10 µM [28]: 21%; inhibition of growth at 10 µM [29]: 58.1%; inhibition of growth at 10 µM [30]: 10.2%; inhibition of growth at 10 µM [31]: 51.5%; inhibition of growth at 10 µM [32]: 53.8%; inhibition of growth at 10 µM [33]: 28.2% |
| COc1ccc(NC(=O)c2cccc(-c3cc(=O)c4c(O)c(OC)c(OC)cc4o3)c2)cc1 | -1.16% | -29.7% | 16% | 2.51% | 4.86% | 20.8% | 20.6% | 43.9% | -1.58% | 13.8% | 2.54% | 14.7% | -4.12% | 49.4% | 7.48% | 8.61% | 6.72% | 6.41% | 76.4% | 69% | inhibition of growth at 10 µM [21]: 20.2%; inhibition of growth at 10 µM [22]: 8.01%; inhibition of growth at 10 µM [23]: 16.6%; inhibition of growth at 10 µM [24]: 8.23%; inhibition of growth at 10 µM [25]: -3.77%; inhibition of growth at 10 µM [26]: 8.74%; inhibition of growth at 10 µM [27]: 26.8%; inhibition of growth at 10 µM [28]: 15.7%; inhibition of growth at 10 µM [29]: 19.2%; inhibition of growth at 10 µM [30]: 105%; inhibition of growth at 10 µM [31]: -2.73%; inhibition of growth at 10 µM [32]: 43.9%; inhibition of growth at 10 µM [33]: 3.06% |
